pIC50: −log10 of the molar value. Activity calls are given as the source filed them.

Here are results for one molecule from ChEMBL document CHEMBL3621164, “Discovery of Triazole CYP11B2 Inhibitors with in Vivo Activity in Rhesus Monkeys” (ACS Med Chem Lett, 2015).

Data set [1] deals with T1, Cytochrome P450 11B1, mitochondrial (Homo sapiens, UniProt P15538).
T1 sequence (P15538 whole entry): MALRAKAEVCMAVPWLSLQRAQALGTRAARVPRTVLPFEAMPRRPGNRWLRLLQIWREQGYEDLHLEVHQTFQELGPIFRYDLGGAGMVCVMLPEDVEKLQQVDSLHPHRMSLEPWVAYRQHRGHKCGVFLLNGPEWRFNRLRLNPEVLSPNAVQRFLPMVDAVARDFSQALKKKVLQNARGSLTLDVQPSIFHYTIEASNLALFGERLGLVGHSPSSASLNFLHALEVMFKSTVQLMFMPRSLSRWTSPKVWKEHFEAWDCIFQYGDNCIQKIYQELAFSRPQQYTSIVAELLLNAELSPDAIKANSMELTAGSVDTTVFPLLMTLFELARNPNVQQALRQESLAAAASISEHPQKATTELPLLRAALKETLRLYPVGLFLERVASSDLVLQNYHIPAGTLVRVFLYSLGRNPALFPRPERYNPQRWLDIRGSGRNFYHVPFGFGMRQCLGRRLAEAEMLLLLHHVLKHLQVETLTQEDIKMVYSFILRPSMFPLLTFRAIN
Description: Inhibition of human CYP11B1 expressed in V79 cells assessed as cortisol level after 3 hrs by HTRF assay in presence of 250 nM 11-deoxycortisol. In kind it is cell-based. In general terms: In TR-FRET formats the signal depends on donor and acceptor labels being close together.

Data set [2] can be described thus: Intrinsic clearance in Sprague-Dawley rat liver microsomes by LC/MS method. It is filed as ADME. The settings on record: read-out: CLH.
Data set [3] can be described thus: Half life in Sprague-Dawley rat at 2 mg/kg, po administered through gavage by LC/MS/MS method. It is filed as ADME, organism-based. As to conditions: in vivo.
Data set [4] has as its target T2, Steroid 17-alpha-hydroxylase/17,20 lyase (Homo sapiens, UniProt P05093).
T2 sequence (P05093 whole entry): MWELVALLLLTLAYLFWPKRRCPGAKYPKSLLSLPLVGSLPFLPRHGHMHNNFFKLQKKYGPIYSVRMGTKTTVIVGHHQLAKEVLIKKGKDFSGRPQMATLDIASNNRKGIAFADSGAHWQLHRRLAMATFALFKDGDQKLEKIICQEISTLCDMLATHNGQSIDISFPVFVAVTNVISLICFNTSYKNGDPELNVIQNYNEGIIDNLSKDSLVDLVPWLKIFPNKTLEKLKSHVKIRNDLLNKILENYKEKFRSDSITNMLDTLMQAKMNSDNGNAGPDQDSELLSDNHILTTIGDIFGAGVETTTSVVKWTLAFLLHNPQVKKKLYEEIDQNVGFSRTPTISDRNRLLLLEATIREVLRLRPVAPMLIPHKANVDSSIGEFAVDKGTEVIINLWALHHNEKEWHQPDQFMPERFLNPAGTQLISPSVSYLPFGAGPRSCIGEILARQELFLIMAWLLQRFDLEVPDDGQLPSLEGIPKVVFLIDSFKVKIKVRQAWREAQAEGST
Briefly: Inhibition of human CYP17 expressed in COS7 cells assessed as DHEA level after 3 hrs by EIA assay in presence of 360 nM 17-hydroxypregnenolone. It is filed as cell-based, COS-7.

Another data set concerns the target Cytochrome P450 3A4 (Homo sapiens, UniProt P08684). Description: Inhibition of human CYP3A4. In kind it is ADME.
The test system of a further data set is Plasma. Briefly: Plasma protein binding in rhesus monkey. It is filed as ADME, cell-free, Macaca mulatta.
A short description of data set [5]: Intrinsic clearance in rhesus monkey liver microsomes by LC/MS method. It is filed as ADME, Macaca mulatta.
The subject of data set [6] is Rhesus monkey. Briefly: Decrease in aldosterone level in rhesus monkey plasma at 0.3 mg/kg, iv by LC/MS method. In kind it is functional. The settings on record: Macaca mulatta. In a few lines:
(§1)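 Plasma aldosterone and 11-deoxycortisol quantified by LC–MS at time points up to 180 min postdose; AUCs over that period calculated and compared with baseline.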

Data set [7] deals with Rhesus monkey. Briefly: Effect on 11-deoxycortisol level in rhesus monkey plasma upto 1 mg/kg, iv by LC/MS method. In kind it is functional, organism-based. The settings on record: Macaca mulatta. In a few lines: as §1
Data set [8] can be described thus: Inhibition of rhesus monkey CYP11B1. Details: species or system Macaca mulatta.

Sequence of Cytochrome P450 3A4 (P08684 whole entry): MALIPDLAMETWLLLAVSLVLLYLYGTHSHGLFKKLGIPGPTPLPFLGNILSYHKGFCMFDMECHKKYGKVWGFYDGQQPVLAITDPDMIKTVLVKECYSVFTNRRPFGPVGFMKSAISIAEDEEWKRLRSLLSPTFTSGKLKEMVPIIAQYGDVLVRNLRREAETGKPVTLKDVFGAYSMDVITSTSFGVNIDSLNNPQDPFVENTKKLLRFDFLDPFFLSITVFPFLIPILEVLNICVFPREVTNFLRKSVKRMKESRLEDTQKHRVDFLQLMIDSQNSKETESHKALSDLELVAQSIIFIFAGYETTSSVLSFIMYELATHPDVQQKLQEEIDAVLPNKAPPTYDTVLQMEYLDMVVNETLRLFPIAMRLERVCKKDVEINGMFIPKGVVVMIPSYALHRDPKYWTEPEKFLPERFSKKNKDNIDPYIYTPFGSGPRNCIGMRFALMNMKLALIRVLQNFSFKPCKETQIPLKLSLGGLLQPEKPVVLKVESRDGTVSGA

As to `Cc1nnc2n1-c1ccc(-c3cncc([C@](C)(O)C(F)(F)F)c3)cc1CC2`, the pIC50 in data set [1] is 5.36; in [4], under 5.00; against Cytochrome P450 3A4, under 4.30; in data set [8], 5.46. Further, the CLint scaled in [2] and in data set [5] was under 20 mL/min/kg each time. In data set [3], this molecule gave a half-life of 1.2 h. Also, in the data set on Plasma, the PPB worked out at 31%. The same molecule came in with an inhibition in vivo at 0.3 mg/kg in the data set on Rhesus monkey [6] of 71%. For the same molecule, the outcome in the data set on Rhesus monkey [7] was inactive.

Usually pIC50 stands for −log10 of the IC50, conventionally taken in molar units. Broadly, the half-life is the time needed for the level to fall by half in the phase considered. As a reminder, the inhibition in vivo is how much of the control response was suppressed.
